Experimental findings from ChEMBL document CHEMBL4265873, “Design and discovery of silybin analogues as antiproliferative compounds using a ring disjunctive - Based, natural product lead optimization approach” (Eur J Med Chem, 2017) are described below.

Calls of active or inactive are those of the source. No cut-off for these calls is given here.

By IC50 is commonly meant the midpoint of a concentration-inhibition curve.

The test system of one data set is MCF7. The data set is described as follows: Cytotoxicity in human MCF7 cells assessed as reduction in cell viability incubated for 68 hrs by MTT assay. Type of data set: functional, cell-based. The settings on record: MCF7, 68 h. Put shortly: (§1)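 Cells were trypsinised and seeded at 5x10^3 cells/well. Compound was added at 0, 0.1, 0.3, 1, 3, 10, 30 and 100 µM for 68 h. MTT (4 mg/mL solution) was then added for 4 h, and the formazan was dissolved in DMSO. Absorbance read at 570 nm. IC50 was derived from % survival across the eight concentrations. Mean ± SD of three independent experiments, each in triplicate.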
On the technique in general: Tetrazolium dyes change colour on reduction, which living cells bring about.

The test system of a further data set is ZR-75-1. Description: Cytotoxicity in human ZR-75-1 cells assessed as reduction in cell viability incubated for 68 hrs by MTT assay. Type of data set: functional, cell-based. The note with it: ZR-75-1, 68 h. Put shortly: as §1
Another data set deals with MDA-MB-231. The data set is described as follows: Cytotoxicity in human MDA-MB-231 cells assessed as reduction in cell viability incubated for 68 hrs by MTT assay. In kind it is functional, cell-based. The settings on record: MDA-MB-231, 68 h. Put shortly: as §1
A further data set relates to DU-145. Description: Cytotoxicity in human DU145 cells assessed as reduction in cell viability incubated for 68 hrs by MTT assay. In kind it is functional, cell-based. The settings on record: DU-145, 68 h. The gist of the method: as §1
In data set [1] the test system is A2780. Description: Cytotoxicity in human A2780 cells assessed as reduction in cell viability incubated for 68 hrs by MTT assay. In kind it is functional, cell-based. The note with it: A2780, 68 h. Put shortly: as §1
Another data set has as its system HEK293. Description: Cytotoxicity in HEK293 cells assessed as reduction in cell viability incubated for 68 hrs by MTT assay. In kind it is cell-based. The note with it: Homo sapiens, HEK293, 68 h. The gist of the method: as §1
The test system of a further data set is CHO. The data set is described as follows: Cytotoxicity in CHO cells assessed as reduction in cell viability incubated for 68 hrs by MTT assay. The settings on record: Cricetulus griseus. In kind it is cell-based. Put shortly:
as §1

Data set [2] is described as follows: Selectivity index, ratio of IC50 for cytotoxicity in CHO cells incubated for 68 hrs by MTT assay to IC50 for cytotoxicity in human OV2008 cells incubated for 68 hrs by MTT assay. Type of data set: toxicity, cell-based. The note with it: Chinese hamster (CHO cells), CHO cells versus OV2008 cells, read-out: Ratio IC50.
A short description of data set [3]: Selectivity index, ratio of IC50 for cytotoxicity in HEK293 cells incubated for 68 hrs by MTT assay to IC50 for cytotoxicity in human A2780 cells incubated for 68 hrs by MTT assay. The settings on record: HEK293 cells versus A2780 cells, read-out: Ratio IC50. In kind it is toxicity, cell-based.
The test system of data set [4] is 2008. Description: Inhibition of cell proliferation of human OV2008 cells at 1 to 8 uM incubated for 10 to 50 hrs. Type of data set: functional, cell-based. The gist of the method:
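OV2008 or A2780 cells were seeded at low density (1x10^3 cells/well) and given 0, 2, 4 or 8 µM. Live-cell images were taken every 2 h for up to 48 h. Confluence at each time point was quantified with a confluence mask and plotted as timeline curves. Means ± SD of three independent experiments.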

Data set [5] deals with A2780. The data set is described as follows: Induction of apoptosis in human A2780 cells assessed as apoptosis cells level at 2 uM incubated for 12 hrs by Alexa Fluor 488 annexin V and mito-tracker red CMXRos dye staining based flow cytometry (reference value: 0.0%). Type of data set: functional. The gist of the method:
(§2)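 Cells in complete medium were treated with 0, 2 or 4 µM for 12 h, then trypsinised. They were stained with MitoTracker Red (4 µL of 10 µM working solution per 1 mL of cells) for 30 min at 37 °C under 5% CO2. Cells were then resuspended in annexin-binding buffer with Alexa Fluor 488 annexin V for 15 min. Flow cytometry emission read at 530 and 585 nm. Two independent experiments, each in triplicate.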
On the technique in general: A flow cytometer gives signals particle by particle.

The subject of data set [6] is 2008. Description: Reduction in mitochondrial potential in human OV2008 cells at 2 uM incubated for 12 hrs by Alexa Fluor 488 annexin V and mito-tracker red CMXRos dye staining based flow cytometry. In kind it is functional, cell-based. The gist of the method: as §2
Data set [7] relates to 2008. The data set is described as follows: Induction of cell cycle arrest in human OV2008 cells assessed as cell accumulation at G2 phase at 2 uM incubated for 12 hrs by propidium iodide staining based flow cytometry (reference value: 2.5%). Type of data set: functional. The gist of the method:
(§3)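 OV2008 cells were plated at 1x10^6 cells/well and incubated with 0, 2 or 4 µM for 12 h. Cells were trypsinised, washed and resuspended in ice-cold PBS, then stained with propidium iodide for at least 15 min. Phase distribution was measured by flow cytometry. Means ± SD of three independent experiments in triplicate.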

Data set [8] relates to 2008. Description: Induction of cell cycle arrest in human OV2008 cells assessed as cell accumulation at subG1 phase at 4 uM incubated for 12 hrs by propidium iodide staining based flow cytometry (reference value: 11.3%). In kind it is functional. Put shortly:
as §3

In data set [9] the test system is 2008. Description: Reduction in alpha-tubulin expression human OV2008 cells at 2 to 4 uM measured after overnight incubation by Western blot analysis. In kind it is functional, cell-based.
The species entered for a further data set is Homo sapiens. The data set is described as follows: Inhibition of tubulin alpha in human OV2008 cells assessed as induction of disturbance in cellular microtubule shape and integrity at 2 to 4 uM after overnight incubation by immunofluorescence analysis. Type of data set: cell-based.
The test system of data set [10] is 2008. Description: Potency index, ratio of IC50 for silybin to IC50 for test compound for cytotoxicity in human OV2008 cells assessed as reduction in cell viability incubated for 68 hrs by MTT assay. Type of data set: functional.
The subject of another data set is OV2008 (Homo sapiens). Description: Induction of cell cycle arrest in human OV2008 cells assessed as increase in cell accumulation at subG1 phase at 2 to 4 uM incubated for 12 hrs by propidium iodide staining based flow cytometry.

On to `O=C(/C=C/c1cccc(OCc2ccccc2)c1)c1ccc(O)cc1`, for which the IC50 in the data set on MCF7 was 2.8 µM; in the data set with ZR-75-1, 4.9 µM; in the data set on MDA-MB-231 it was 2.9 µM; in the data set on DU-145 it was 6.3 µM; in the data set on A2780 [1], 1 µM; with HEK293, 5.4 µM. Also, in the data set with CHO, the IC50 was determined as 8.1 µM. In addition, the selectivity ratio at 68 h in data set [2] and in data set [3] was 6 to 30 throughout. Also, the inhibition entry in the data set on 2008 [4] and in the data set filed under Homo sapiens was “Active” each time. For the same molecule, the Activity in the data set with A2780 [5] was 37.3%; in the data set with 2008 [7], 2.7%; in the data set with 2008 [8], 33.9%; with OV2008 (Homo sapiens), “Dose-dependent effect”. Also, the result in the data set with 2008 [6] and with 2008 [9] was Active. For the same molecule, the “Ratio IC50” value in the data set on 2008 [10] is 30 - 200.
